Assay results collected from several papers.
Compare with care: the assays were run in different laboratories.
EGFR G719C: Epidermal growth factor receptor (EGFR, Homo sapiens, UniProt P00533, G719C)
EGFR del747-750/T751S: Epidermal growth factor receptor (EGFR, Homo sapiens, UniProt P00533, del747-750/T751S)
EGFR del746-750: Epidermal growth factor receptor (EGFR, Homo sapiens, UniProt P00533, del746-750)
EGFR G719S: Epidermal growth factor receptor (EGFR, Homo sapiens, UniProt P00533, G719S)
EGFR L858R: Epidermal growth factor receptor (EGFR, Homo sapiens, UniProt P00533, L858R)
EGFR T790M: Epidermal growth factor receptor (EGFR, Homo sapiens, UniProt P00533, T790M)
EGFR del747-752/P753S: Epidermal growth factor receptor (EGFR, Homo sapiens, UniProt P00533, del747-752/P753S)

| SMILES | target | test | conditions | remaining binding |
| --- | --- | --- | --- | --- |
| O=c1nc(-c2ccccn2)sc2ccccc12 | EGFR G719C | cell-free assay, competition with immobilised ligand | 1 µM | 77% |
| CNC(=O)[C@@H]1CC[C@@H](n2c(-c3ccc4cnccc4c3)nc3ccc(C(=O)NCc4cccc(C(N)=O)c4)cc32)C1 | Epidermal growth factor receptor (EGFR, Homo sapiens, UniProt P00533, L858R/T790M) | binding, competition with immobilised ligand | 1 µM | 92% |
| CN(c1ccnc(CNc2nc(Nc3ccc4c(c3)CC(=O)N4)ncc2C(F)(F)F)n1)S(C)(=O)=O | EGFR del747-750/T751S | cell-free assay, competition with immobilised ligand | 1 µM | 83% |
| F[C@@H]1CCN(c2nccc(-c3cnn4ncccc34)n2)C1 | EGFR del746-750 | binding | 1 µM | 66% |
| O=C(c1ccc(Nc2ncc(Cl)c(-c3cc4ccccc4s3)n2)cc1)N1CCC(N2CCCC2)CC1 | EGFR G719S | binding, competition with immobilised ligand | 1 µM | 98% |
| COc1ncc2cc3ccccc3nc2c1C#N | EGFR L858R | cell-free assay, competition with immobilised ligand | 5 µM | 99% |
| CCOC(=O)c1cc2cc(-c3cc(C(=O)NCc4ccc(C(=O)O)cc4)nn3C)ccc2[nH]1 | EGFR T790M | cell-free assay, competition with immobilised ligand | 0.1 µM | 89% |
| Cc1cnc(Nc2ccc(C(=O)N3CCC(N4CCCC4)CC3)cc2)nc1-c1cc2ccccc2s1 | Epidermal growth factor receptor (EGFR, Homo sapiens, UniProt P00533, del752-759) | binding, competition with immobilised ligand | 1 µM | 84% |
| c1cncc(-c2cccc(Nc3nccc(NC4CCCCC4)n3)c2)c1 | EGFR G719C | binding, competition with immobilised ligand | 10 µM | 70% |
| C[C@H](c1ccnc(Nc2nc3ccc(-c4cc(N(C)C)ncn4)cc3[nH]2)c1)N1CCN(C(=O)CC(F)(F)F)CC1 | Epidermal growth factor receptor (EGFR, Homo sapiens, UniProt P00533, L861Q) | cell-free assay, competition with immobilised ligand | 0.1 µM | 76% |
| O=C(c1ccc(Nc2nccc(-c3cc4ccccc4s3)n2)cc1)N1CCC(N2CCCC2)CC1 | EGFR del747-752/P753S | binding, competition with immobilised ligand | 1 µM | 90% |
| CN(c1nccc(-c2cnn3ncccc23)n1)C1CC1 | EGFR T790M | binding | 1 µM | 100% |
| O=C(Nc1c[nH]nc1C(=O)NC1CCNCC1)c1cc(F)cc(F)c1 | EGFR G719S | binding, competition with immobilised ligand | 1 µM | 100% |
| O=C(NCCCN1CCOCC1)c1ccc(Nc2nccc(-c3cc4ccccc4s3)n2)cc1 | Epidermal growth factor receptor (EGFR, Homo sapiens, UniProt P00533, A750P/del747-749) | binding, competition with immobilised ligand | 1 µM | 100% |
| N[C@H]1CCN(c2nccc(-c3cnn4ncccc34)n2)C1 | EGFR L858R | binding | 1 µM | 100% |
| CC(C)(O)c1cncc(-c2nc3ccc(F)cc3n2C2CC2)c1 | EGFR del746-750 | cell-free assay, competition with immobilised ligand | 1 µM | 100% |
| CN(C)c1nccc(-c2cnc3ncccn23)n1 | EGFR G719S | binding | 1 µM | 84% |
| CN1CCN(c2ccc(Nc3nccc(-c4ccccc4)n3)cc2C(F)(F)F)CC1 | EGFR del746-750 | binding | 10 µM | 56% |
| C[C@@H]1CN(c2ccc3ncc(-c4ccc5[nH]nc(C6CC6)c5c4)n3n2)C[C@H](C)O1 | Epidermal growth factor receptor (EGFR, Homo sapiens, UniProt P00533) | binding, competition with immobilised ligand | 50 nM | 60% |
| CN(CCCC(F)(F)F)c1nccc(-c2cnn3ncccc23)n1 | EGFR del746-750 | binding | 1 µM | 80% |
| CN(C)CC#Cc1ccc(OCCCc2sc(N3CCc4cccc(C(=O)Nc5nc6ccccc6s5)c4C3)nc2C(=O)O)c(F)c1 | EGFR del747-752/P753S | cell-free assay, competition with immobilised ligand | 1 µM | 100% |
| COc1cnc(Nc2cccc(S(N)(=O)=O)c2)nc1N1CCN(c2ccccc2)C(=O)C1 | EGFR T790M | binding, competition with immobilised ligand | 1 µM | 92% |
| O=C(O)[C@H]1[C@H](Cn2nnc3ccccc3c2=O)CC[C@@H]1C(=O)c1ccc(OCCC2CCOCC2)cc1 | EGFR del747-750/T751S | cell-free assay, competition with immobilised ligand | 1 µM | 65% |
| C[C@H]1CCN(c2nccc(-c3cnn4ncccc34)n2)C1 | EGFR G719C | binding | 1 µM | 85% |
